Results taken from ChEMBL document CHEMBL5705890, “Antitumor activity of an allosteric inhibitor of centromere-associated protein-E” (Proc Natl Acad Sci U S A, 2010).

How the values were obtained:
[1] = system: D283 Med; experiment: Anticancer activity against human D283 Med cells assessed as cell growth inhibition measured after 72 hrs by DAPI staining based analysis; type: functional
How it was run: (§1)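 Cells seeded, DAPI-stained DNA content of fixed cells read by imaging 24 h after seeding (T0), and again after a further 72 h exposure to a range of drug concentrations (T72). T72 values were normalized to T0. Curve fits gave the concentration producing 50% growth inhibition relative to T0 and Ymax (GI50).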

[2] = system: CWR22R; experiment: Anticancer activity against human 22Rv1 cells assessed as cell doubling measured for 72 hrs by DAPI staining based analysis; type: functional
[3] = system: SK-N-DZ; experiment: Anticancer activity against human SK-N-DZ cells assessed as cell growth inhibition measured after 72 hrs by DAPI staining based analysis; type: functional
[4] = system: MCF-10A; experiment: Anticancer activity against human MCF-10A cells assessed as cell doubling measured for 72 hrs by DAPI staining based analysis; type: functional
[5] = system: OVCAR-8; experiment: Anticancer activity against human OVCAR-8 cells assessed as cell doubling measured for 72 hrs by DAPI staining based analysis; type: functional
[6] = system: NCI-H460; experiment: Anticancer activity against human NCI-H460 cells assessed as cell growth inhibition measured after 72 hrs by DAPI staining based analysis; type: functional
[7] = system: M14; experiment: Anticancer activity against human M14 cells assessed as cell doubling measured for 72 hrs by DAPI staining based analysis; type: functional
[8] = system: DLD-1; experiment: Anticancer activity against human DLD-1 cells assessed as cell growth inhibition measured after 72 hrs by DAPI staining based analysis; type: functional; how it was run: as §1
[9] = system: BHT-101; experiment: Anticancer activity against human BHT-101 cells assessed as cell growth inhibition measured after 72 hrs by DAPI staining based analysis; type: functional
How it was run: (§2)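 Cells were seeded, and DNA content at 24 h after seeding (T0) was read by imaging of fixed, DAPI-stained cells. Cells were then exposed to a range of drug concentrations for a further 72 h (T72) and DNA content was read again. T72 values were normalized to T0, and GI50 was taken from curve fits as the concentration giving 50% growth inhibition relative to T0 and Ymax.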

[10] = system: HT-29; experiment: Antitumor activity against human HT-29 cells in xenograft model assessed as difference between median time to endpoint time of treated versus control group at 125 mg/kg; type: functional
[11] = system: DBTRG-05MG; experiment: Anticancer activity against human DBTRG-05MG cells assessed as cell doubling measured for 72 hrs by DAPI staining based analysis; type: functional
[12] = system: SNU-398; experiment: Anticancer activity against human SNU-398 cells assessed as cell doubling measured for 72 hrs by DAPI staining based analysis; type: functional
[13] = system: Hep 3B2; experiment: Anticancer activity against human Hep3B cells assessed as cell growth inhibition measured after 72 hrs by DAPI staining based analysis; type: functional
[14] = system: SNU-387; experiment: Anticancer activity against human SNU-387 cells assessed as cell doubling measured for 72 hrs by DAPI staining based analysis; type: functional
[15] = system: MIA PaCa-2; experiment: Anticancer activity against human MIA PaCa-2 cells assessed as cell doubling measured for 72 hrs by DAPI staining based analysis; type: functional
[16] = system: CESS; experiment: Anticancer activity against human CESS cells assessed as cell growth inhibition measured after 72 hrs by DAPI staining based analysis; type: functional; how it was run: as §2
[17] = target: T1, Centromere-associated protein E (Homo sapiens, UniProt Q02224); experiment: Uncompetitive binding affinity to C-terminal 6-his-tagged CENP-E (2 to 340 residues)(unknown origin) expressed in Escherichia coli BL21(DE3) assessed as apparent inhibition constant in presence of ATP; settings: read-out: Ki(app)
T1 sequence (Q02224 whole entry, the tested form may be a part): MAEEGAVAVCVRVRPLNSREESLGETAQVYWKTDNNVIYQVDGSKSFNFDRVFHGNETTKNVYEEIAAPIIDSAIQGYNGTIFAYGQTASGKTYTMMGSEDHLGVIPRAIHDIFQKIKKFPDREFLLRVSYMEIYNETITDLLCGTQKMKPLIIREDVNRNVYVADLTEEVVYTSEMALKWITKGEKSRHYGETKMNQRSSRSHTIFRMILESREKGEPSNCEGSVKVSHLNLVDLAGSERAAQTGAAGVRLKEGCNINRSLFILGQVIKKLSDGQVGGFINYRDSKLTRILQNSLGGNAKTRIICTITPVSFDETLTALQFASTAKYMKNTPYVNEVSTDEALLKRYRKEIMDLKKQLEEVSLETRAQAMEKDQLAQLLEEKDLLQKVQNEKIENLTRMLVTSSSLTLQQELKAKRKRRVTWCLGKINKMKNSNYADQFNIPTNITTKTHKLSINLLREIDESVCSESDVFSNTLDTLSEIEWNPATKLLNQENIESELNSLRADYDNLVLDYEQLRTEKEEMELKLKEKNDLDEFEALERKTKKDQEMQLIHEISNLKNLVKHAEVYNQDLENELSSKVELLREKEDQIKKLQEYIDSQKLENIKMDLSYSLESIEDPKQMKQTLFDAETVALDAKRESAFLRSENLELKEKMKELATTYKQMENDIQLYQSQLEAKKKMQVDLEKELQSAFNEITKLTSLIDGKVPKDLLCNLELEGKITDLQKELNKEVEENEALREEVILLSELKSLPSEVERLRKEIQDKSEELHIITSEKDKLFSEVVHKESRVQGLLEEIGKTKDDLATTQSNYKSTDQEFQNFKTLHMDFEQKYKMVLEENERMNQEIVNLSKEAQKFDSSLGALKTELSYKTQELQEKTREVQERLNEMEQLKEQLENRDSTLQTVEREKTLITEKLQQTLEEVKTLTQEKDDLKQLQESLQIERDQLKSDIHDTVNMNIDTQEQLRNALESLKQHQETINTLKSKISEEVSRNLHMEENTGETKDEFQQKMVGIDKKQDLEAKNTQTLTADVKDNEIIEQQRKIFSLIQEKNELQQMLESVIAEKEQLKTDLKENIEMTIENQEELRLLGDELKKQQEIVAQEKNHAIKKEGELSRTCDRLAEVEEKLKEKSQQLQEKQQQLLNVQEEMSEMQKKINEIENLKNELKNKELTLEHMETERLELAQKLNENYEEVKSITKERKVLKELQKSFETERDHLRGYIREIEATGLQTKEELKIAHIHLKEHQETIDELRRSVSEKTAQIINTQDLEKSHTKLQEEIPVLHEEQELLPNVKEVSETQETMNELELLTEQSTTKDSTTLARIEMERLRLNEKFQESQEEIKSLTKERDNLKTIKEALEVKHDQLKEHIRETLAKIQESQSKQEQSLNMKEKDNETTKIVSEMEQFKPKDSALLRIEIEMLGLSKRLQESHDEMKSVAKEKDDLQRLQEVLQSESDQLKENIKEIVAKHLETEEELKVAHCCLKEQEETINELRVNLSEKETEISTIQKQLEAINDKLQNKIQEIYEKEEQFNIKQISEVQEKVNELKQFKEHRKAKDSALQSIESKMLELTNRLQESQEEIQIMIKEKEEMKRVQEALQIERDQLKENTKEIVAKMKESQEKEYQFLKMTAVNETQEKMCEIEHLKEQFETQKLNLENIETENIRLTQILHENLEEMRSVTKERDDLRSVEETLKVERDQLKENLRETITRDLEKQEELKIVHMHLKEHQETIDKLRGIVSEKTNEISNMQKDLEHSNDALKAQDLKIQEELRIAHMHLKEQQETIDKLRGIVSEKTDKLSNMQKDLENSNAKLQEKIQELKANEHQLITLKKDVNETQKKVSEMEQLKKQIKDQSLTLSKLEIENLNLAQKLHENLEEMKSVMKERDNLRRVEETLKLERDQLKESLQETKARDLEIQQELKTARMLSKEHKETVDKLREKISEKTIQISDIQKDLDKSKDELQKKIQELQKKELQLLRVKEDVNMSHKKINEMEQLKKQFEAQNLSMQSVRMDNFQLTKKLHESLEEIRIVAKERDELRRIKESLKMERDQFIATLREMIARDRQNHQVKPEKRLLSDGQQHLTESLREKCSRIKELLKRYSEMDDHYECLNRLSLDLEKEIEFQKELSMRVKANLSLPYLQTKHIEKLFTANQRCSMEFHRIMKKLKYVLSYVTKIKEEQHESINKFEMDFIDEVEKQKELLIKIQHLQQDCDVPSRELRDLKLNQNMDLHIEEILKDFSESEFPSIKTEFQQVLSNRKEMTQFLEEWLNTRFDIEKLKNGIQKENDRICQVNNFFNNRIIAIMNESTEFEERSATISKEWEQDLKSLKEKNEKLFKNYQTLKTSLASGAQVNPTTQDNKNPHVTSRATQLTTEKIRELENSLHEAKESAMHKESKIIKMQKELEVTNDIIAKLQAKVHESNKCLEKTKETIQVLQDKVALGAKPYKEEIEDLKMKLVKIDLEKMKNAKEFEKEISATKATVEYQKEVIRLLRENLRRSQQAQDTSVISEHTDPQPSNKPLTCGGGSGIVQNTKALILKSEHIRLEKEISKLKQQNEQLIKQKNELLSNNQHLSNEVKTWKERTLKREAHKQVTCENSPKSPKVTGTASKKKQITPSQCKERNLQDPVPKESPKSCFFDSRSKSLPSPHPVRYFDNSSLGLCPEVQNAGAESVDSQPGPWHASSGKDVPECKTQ

[18] = system: SF-295; experiment: Anticancer activity against human SF-295 cells assessed as cell doubling measured for 72 hrs by DAPI staining based analysis; type: functional
[19] = system: GCT; experiment: Anticancer activity against human GCT cells assessed as cell doubling measured for 72 hrs by DAPI staining based analysis; type: functional
[20] = system: AN3-CA; experiment: Anticancer activity against human AN3-CA cells assessed as cell doubling measured for 72 hrs by DAPI staining based analysis; type: functional
[21] = Anticancer activity against human KPL-1 cells assessed as cell doubling measured for 72 hrs by DAPI staining based analysis; type: functional
[22] = system: U-251; experiment: Anticancer activity against human U-251 cells assessed as cell doubling measured for 72 hrs by DAPI staining based analysis; type: functional
[23] = system: A101D; experiment: Anticancer activity against human A101D cells assessed as cell doubling measured for 72 hrs by DAPI staining based analysis; type: functional
[24] = system: UACC-257; experiment: Anticancer activity against human UACC-257 cells assessed as cell doubling measured for 72 hrs by DAPI staining based analysis; type: functional
[25] = Anticancer activity against human C4-1 cells assessed as cell growth inhibition measured after 72 hrs by DAPI staining based analysis; type: functional; how it was run: as §2
[26] = Anticancer activity against human SCC-13 cells assessed as cell growth inhibition measured after 72 hrs by DAPI staining based analysis; type: functional
[27] = system: NCI-H508; experiment: Anticancer activity against human NCI-H508 cells assessed as cell doubling measured for 72 hrs by DAPI staining based analysis; type: functional
[28] = system: MX1; experiment: Anticancer activity against human MX1 cells assessed as cell doubling measured for 72 hrs by DAPI staining based analysis; type: functional
[29] = system: SJRH30; experiment: Anticancer activity against human SJRH30 cells assessed as cell growth inhibition measured after 72 hrs by DAPI staining based analysis; type: functional
[30] = system: MDA-MB-175-VII; experiment: Anticancer activity against human MDA-MB-175-VII cells assessed as cell growth inhibition measured after 72 hrs by DAPI staining based analysis; type: functional
[31] = system: OVCAR-4; experiment: Anticancer activity against human OVCAR-4 cells assessed as cell growth inhibition measured after 72 hrs by DAPI staining based analysis; type: functional
[32] = system: SK-N-FI; experiment: Anticancer activity against human SK-N-FI cells assessed as cell doubling measured for 72 hrs by DAPI staining based analysis; type: functional
[33] = system: BFTC-905; experiment: Anticancer activity against human BFTC-905 cells assessed as cell growth inhibition measured after 72 hrs by DAPI staining based analysis; type: functional
How it was run: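 Cells were seeded and, after 24 h, DNA content was read as T0. Cells were then exposed to varying drug concentrations for a further 72 h (T72). Fixed cells were DAPI-stained and DNA content measured by automated imaging. T72 values were normalized to T0. GI50 is the concentration giving 50% growth inhibition between T0 and Ymax, obtained by curve fitting.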

[34] = system: KATO III stomach cancer cell line; experiment: Anticancer activity against human KATO III stomach cancer cell line cells assessed as cell doubling measured for 72 hrs by DAPI staining based analysis; type: functional
[35] = system: K562; experiment: Anticancer activity against human K562 cells assessed as cell growth inhibition measured after 72 hrs by DAPI staining based analysis; type: functional
[36] = system: NCI-H460; experiment: Antitumor activity against human NCI-H460 cells in xenograft model assessed as tumor growth delay at 62.5 mg/kg relative to control; type: functional
[37] = system: CAL-54; experiment: Anticancer activity against human CAL-54 cells assessed as cell doubling measured for 72 hrs by DAPI staining based analysis; type: functional
[38] = target: T1, Centromere-associated protein E; experiment: Inhibition of ATPase activity of C-terminal 6-his-tagged CENP-E (2 to 340 residues)(unknown origin) expressed in Escherichia coli BL21(DE3) in presence of ATP
[39] = system: MDA-MB-453; experiment: Anticancer activity against human MDA-MB-453 cells assessed as cell growth inhibition measured after 72 hrs by DAPI staining based analysis; type: functional

`CC(C)Oc1ccc(C(=O)N[C@H](CNC(=O)CN(C)C)Cc2ccc(-c3cn4cccc([C@H](C)O)c4n3)cc2)cc1Cl` [GSK-923295A] showed a GI50 [1] of 28 nM, an Activity [2] of 2.46 and a GI50 [3] of 69 nM. The Activity [4] was 3.87, the Activity [5] was 3.26 and the GI50 [6] was 29 nM. The Activity [7] was 2.27, the GI50 [8] was 60 nM and the GI50 [9] was 100 nM. It also gave a Time [10] of 18 days, an Activity [11] of 1.33 and an Activity [12] of 2.53. It also gave a GI50 [13] of 164 nM, an Activity [14] of 1.21 and an Activity [15] of 3.72. For the same compound, the GI50 [16] was 19 nM, the Ki [17] was 3.2 nM and the Activity [18] was 2.3. For the same compound, the Activity [19] was 2.3, the Activity [20] was 1.74 and the Activity [21] was 2.47. For the same compound, the Activity [22] was 3.04, the Activity [23] was 1.36 and the Activity [24] was 1.79. The GI50 [25] was 42 nM, the GI50 [26] was 58 nM and the Activity [27] was 3.01. For the same compound, the Activity [28] was 2.99, the GI50 [29] was 26 nM and the GI50 [30] was 23 nM. For the same compound, the GI50 [31] was 30 nM, the Activity [32] was 1.24 and the GI50 [33] was 30 nM. For the same compound, the Activity [34] was 2.02, the GI50 [35] was 25 nM and the Activity [36] was 87%. For the same compound, the Activity [37] was 1.05, the IC50 [38] was 2080 nM and the GI50 [39] was 27 nM.
